Reference: PubChem BioAssay AID504418 (Johns Hopkins Ion Channel Center, 2011)
Active and inactive are the calls of the source.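 How the source made its calls: active means compound raising or lowering KCNQ1 potassium channel current, with its KCNE1 partner, at some dose, giving a dose response curve; inactive means no effect at any dose or no curve.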

These compounds were tested against Potassium voltage-gated channel subfamily KQT member 1 (Homo sapiens) + Potassium voltage-gated channel subfamily E member 1 (Homo sapiens) (UniProt P15382+P51787) (assay: KCNQ1/KCNE1 channel modulation by KCNQ2 openers, dose response, selectivity assay for KCNQ2 activator project, Tl flux, KCNQ1/E1-expressing cells (AID 504418)). Settings: FluxOR thallium flux; series mostly up to 30 µM.
Chain of Potassium voltage-gated channel subfamily KQT member 1 (Homo sapiens) + Potassium voltage-gated channel subfamily E member 1 (Homo sapiens) (O88943 whole entry, looked up): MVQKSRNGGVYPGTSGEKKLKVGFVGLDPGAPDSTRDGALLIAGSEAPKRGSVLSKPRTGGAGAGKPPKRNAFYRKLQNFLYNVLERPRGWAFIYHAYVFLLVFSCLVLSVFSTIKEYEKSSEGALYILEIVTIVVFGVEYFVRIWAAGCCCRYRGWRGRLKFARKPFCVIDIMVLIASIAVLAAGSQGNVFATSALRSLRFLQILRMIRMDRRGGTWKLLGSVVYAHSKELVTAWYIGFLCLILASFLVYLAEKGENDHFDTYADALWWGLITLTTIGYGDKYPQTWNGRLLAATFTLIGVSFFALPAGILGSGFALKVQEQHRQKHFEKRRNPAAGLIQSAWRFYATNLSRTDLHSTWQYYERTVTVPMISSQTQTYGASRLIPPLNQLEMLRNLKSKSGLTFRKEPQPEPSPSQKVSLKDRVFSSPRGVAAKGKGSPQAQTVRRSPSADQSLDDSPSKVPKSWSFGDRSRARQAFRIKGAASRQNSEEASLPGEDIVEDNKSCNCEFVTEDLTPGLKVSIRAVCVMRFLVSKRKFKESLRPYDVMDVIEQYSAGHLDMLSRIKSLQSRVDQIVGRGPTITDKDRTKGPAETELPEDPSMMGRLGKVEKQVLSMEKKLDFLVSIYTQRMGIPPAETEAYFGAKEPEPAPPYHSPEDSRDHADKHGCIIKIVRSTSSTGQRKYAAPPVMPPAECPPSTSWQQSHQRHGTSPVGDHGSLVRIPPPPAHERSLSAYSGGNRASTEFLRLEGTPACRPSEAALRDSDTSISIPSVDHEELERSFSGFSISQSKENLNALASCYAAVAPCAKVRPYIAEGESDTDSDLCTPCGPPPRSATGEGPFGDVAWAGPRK
Chain of Potassium voltage-gated channel subfamily KQT member 1 (Homo sapiens) + Potassium voltage-gated channel subfamily E member 1 (Homo sapiens) (P51787 whole entry, looked up): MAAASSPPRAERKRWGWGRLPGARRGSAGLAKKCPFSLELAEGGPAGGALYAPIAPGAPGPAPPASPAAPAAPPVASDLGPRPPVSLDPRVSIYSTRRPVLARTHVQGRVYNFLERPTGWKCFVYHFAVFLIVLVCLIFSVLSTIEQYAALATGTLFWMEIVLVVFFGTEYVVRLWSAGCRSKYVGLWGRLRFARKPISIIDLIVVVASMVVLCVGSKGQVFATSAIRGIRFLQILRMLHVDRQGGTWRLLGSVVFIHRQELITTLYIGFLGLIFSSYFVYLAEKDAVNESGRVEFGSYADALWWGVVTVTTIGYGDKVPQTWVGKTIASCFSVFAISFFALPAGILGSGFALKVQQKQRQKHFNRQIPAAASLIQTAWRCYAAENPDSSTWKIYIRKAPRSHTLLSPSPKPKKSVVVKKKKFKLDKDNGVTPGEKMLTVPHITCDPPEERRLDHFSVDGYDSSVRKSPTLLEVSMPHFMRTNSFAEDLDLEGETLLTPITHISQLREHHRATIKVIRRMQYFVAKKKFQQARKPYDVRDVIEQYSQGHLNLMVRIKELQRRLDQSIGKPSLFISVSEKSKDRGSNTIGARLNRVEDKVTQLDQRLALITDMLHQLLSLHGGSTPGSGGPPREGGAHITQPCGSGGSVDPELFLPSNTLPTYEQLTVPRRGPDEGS
Summary of the method: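 Test system: CHO cell line expressing human KCNQ1/KCNE1 potassium channel; times: FluxOR dye loading 90 min, compound exposure 20 min, room temperature; measured by: FluxOR thallium-flux kinetic fluorescence; controls: vehicle wells with stimulus, blank wells without stimulus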

| Structure (SMILES) | outcome |
| --- | --- |
| Cc1cc(C)c(NC(=O)CC(C)(C)C)c(Cl)c1 | inactive |
| Cc1cccc(C)c1NC(=O)C1CC2CCC1C2 (stereo not given) | inactive |
| Cc1ccc(C)c(NC(=O)C2CC3CCC2C3)c1 (stereo not given) | inactive |
| Cc1cc(C)c(NC(=O)C2CC3CCC2C3)c(C)c1 (stereo not given) | inactive |
| CCCCC(=O)Nc1c(C)cc(C)cc1Cl | inactive |
